From ChEMBL document CHEMBL3745617 (J Med Chem, 2015)
Activity calls are given as the source filed them. The rule behind the calls is not given here.

Assays:
[1] = biological target: Receptor tyrosine-protein kinase erbB-3 (Homo sapiens) (UniProt P21860); experiment: Inhibition of ERBB3 (unknown origin) assessed as remaining activity at 1 uM relative to control
In short: (§1)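 KinomeScan competitive binding panel of 468 kinases. Compound tested at a single 1 µM concentration. Read-out is percent of kinase activity remaining relative to a DMSO control.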

[2] = biological target: Receptor-type tyrosine-protein kinase FLT3 (Homo sapiens) (UniProt P36888); settings: MOLM-13, 0.03 to 3 uM
[3] = biological target: Receptor-type tyrosine-protein kinase FLT3 (Homo sapiens) (UniProt P36888); settings: MOLM-14, 0.03 to 3 uM
[4] = Half life in Sprague-Dawley rat at 1 mg/kg, iv; assay type: ADME, organism-based; settings: in vivo
[5] = biological target: Proto-oncogene tyrosine-protein kinase receptor Ret (Homo sapiens) (UniProt P07949); experiment: Inhibition of RET (unknown origin) assessed as remaining activity at 1 uM relative to control
In short: (§2)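 KinomeScan competition binding panel of 468 kinases, with the compound tested at 1 µM. Each kinase's result is reported as percent activity remaining relative to a DMSO control.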

[6] = biological target: Receptor-type tyrosine-protein kinase FLT3 (Homo sapiens) (UniProt P36888); settings: MV4-11, 0.03 to 3 uM
[7] = biological target: Proto-oncogene tyrosine-protein kinase receptor Ret (Homo sapiens) (UniProt P07949); experiment: Inhibition of RET (unknown origin) expressed in BaF3 cells assessed as inhibition of cell proliferation after 72 hrs by CelltiterGlo assay; assay type: cell-based
[8] = biological target: Tyrosine-protein kinase BTK (Homo sapiens, UniProt Q06187); experiment: Inhibition of BTK (unknown origin) by ADP-Glo assay
[9] = biological target: Receptor-type tyrosine-protein kinase FLT3 (Homo sapiens) (UniProt P36888); settings: MOLM-14, 0.03 to 3 uM; remark: listed apart in the source
[10] = Tmax in Sprague-Dawley rat at 10 mg/kg, po; assay type: ADME, organism-based; settings: in vivo
MOLM-13 = experiment: Induction of apoptosis in human MOLM13 cells assessed as cleaved caspase-3 level at 0.03 to 1 uM after 12 hrs by immunoblot analysis; assay type: functional, cell-based
[11] = Half life in Sprague-Dawley rat at 10 mg/kg, po; assay type: ADME, organism-based; settings: in vivo
[12] = Cmax in Sprague-Dawley rat at 1 mg/kg, iv; assay type: ADME, organism-based; parameters: dose 1 mg/kg, route intravenous; settings: in vivo
[13] = biological target: Receptor-type tyrosine-protein kinase FLT3 (Homo sapiens) (UniProt P36888); settings: MV4-11, 0.03 to 3 uM; remark: listed apart in the source
[14] = biological target: Receptor-type tyrosine-protein kinase FLT3 (Homo sapiens) (UniProt P36888); settings: MOLM-13, 0.03 to 3 uM; remark: listed apart in the source
[15] = Cell cycle arrest in human MOLM13 cells assessed as accumulation at G0/G1 phase at 0.03 to 1 uM after 12 hrs by flow cytometry; assay type: functional, cell-based; settings: MOLM-13
[16] = Cytotoxicity against mouse BAF3 cells assessed as cell proliferation after 72 hrs by CelltiterGlo assay; assay type: cell-based
[17] = system: Receptor-type tyrosine-protein kinase FLT3 (Homo sapiens), P36888 [D835V]; settings: BaF3
[18] = biological target: Receptor-type tyrosine-protein kinase FLT3 (Homo sapiens) (UniProt P36888); settings: MOLM-14, 0.03 to 3 uM; remark: listed apart in the source
MV4-11 [19] = experiment: Cell cycle arrest in human MV4-11 cells assessed as accumulation at G0/G1 phase at 0.03 to 1 uM after 24 hrs by flow cytometry; assay type: functional, cell-based
[20] = biological target: Tyrosine-protein kinase Lck (Homo sapiens) (UniProt P06239); experiment: Inhibition of LCK (unknown origin) expressed in BaF3 cells assessed as inhibition of cell proliferation after 72 hrs by CelltiterGlo assay; assay type: cell-based
[21] = biological target: Receptor-type tyrosine-protein kinase FLT3 (Homo sapiens) (UniProt P36888); settings: BaF3
[22] = biological target: Tyrosine-protein kinase HCK (Homo sapiens) (UniProt P08631); experiment: Inhibition of HCK (unknown origin) assessed as remaining activity at 1 uM relative to control; in short: as §1
[23] = AUC(0 to infinity) in Sprague-Dawley rat at 10 mg/kg, po; assay type: ADME, organism-based; parameters: dose 10 mg/kg, route oral, time infinity; settings: in vivo
[24] = biological target: Tyrosine-protein kinase Blk (Homo sapiens) (UniProt P51451); experiment: Inhibition of BLK (unknown origin) assessed as remaining activity at 1 uM relative to control; in short: as §1
[25] = Mean residence time (0 to infinity) in Sprague-Dawley rat at 10 mg/kg, po; assay type: ADME, organism-based; settings: in vivo
MOLM-14 = experiment: Induction of apoptosis in human MOLM14 cells assessed as cleaved caspase-3 level at 0.03 to 1 uM after 24 hrs by immunoblot analysis; assay type: functional, cell-based
[26] = biological target: Dual specificity mitogen-activated protein kinase kinase 5 (Homo sapiens) (UniProt Q13163); experiment: Inhibition of MEK5 (unknown origin) assessed as remaining activity at 1 uM relative to control; in short: as §2
[27] = system: Receptor-type tyrosine-protein kinase FLT3 (Homo sapiens), P36888 [UNDEFINED MUTATION]; settings: BaF3
[28] = Antiproliferative activity against human SU-DHL-2 cells after 72 hrs by CelltiterGlo assay; assay type: functional; settings: SU-DHL-2, 72 h
[29] = system: Receptor-type tyrosine-protein kinase FLT3 (Homo sapiens), P36888 [D835H]; settings: BaF3
[30] = Antiproliferative activity against human NAMALWA cells after 72 hrs by CelltiterGlo assay; assay type: functional; settings: NAMALVA
MV4-11 [31] = experiment: Antitumor activity against human MV4-11 cells xenografted in nu/nu mouse assessed as tumor weight at 12.5 mg/kg/day administered via oral gavage measured after 22 days of treatment (reference value: 2.5 g); assay type: functional
[32] = biological target: Cytoplasmic tyrosine-protein kinase BMX (Homo sapiens) (UniProt P51813); experiment: Inhibition of BMX (unknown origin) expressed in BaF3 cells assessed as inhibition of cell proliferation after 72 hrs by CelltiterGlo assay; assay type: cell-based
[33] = AUC(0 to t) in Sprague-Dawley rat at 10 mg/kg, po; assay type: ADME, organism-based; settings: in vivo
[34] = biological target: Tyrosine-protein kinase JAK2 (Homo sapiens) (UniProt O60674); experiment: Inhibition of JAK2 (unknown origin) expressed in BaF3 cells assessed as inhibition of cell proliferation after 72 hrs by CelltiterGlo assay; assay type: cell-based
[35] = system: Receptor-type tyrosine-protein kinase FLT3 (Homo sapiens), P36888 [UNDEFINED MUTATION]; experiment: Inhibition of FLT3 ITD mutant (unknown origin) expressed in BaF3 cells assessed as inhibition of cell proliferation after 72 hrs by CelltiterGlo assay; assay type: cell-based
[36] = biological target: Tyrosine-protein kinase JAK3 (Homo sapiens) (UniProt P52333); experiment: Inhibition of JAK3 (unknown origin) expressed in BaF3 cells assessed as inhibition of cell proliferation after 72 hrs by CelltiterGlo assay; assay type: cell-based
[37] = Antiproliferative activity against human NB4 cells after 72 hrs by CelltiterGlo assay; assay type: functional; settings: NB-4, 72 h

Sequence of Proto-oncogene tyrosine-protein kinase receptor Ret (Homo sapiens) (P07949 whole entry): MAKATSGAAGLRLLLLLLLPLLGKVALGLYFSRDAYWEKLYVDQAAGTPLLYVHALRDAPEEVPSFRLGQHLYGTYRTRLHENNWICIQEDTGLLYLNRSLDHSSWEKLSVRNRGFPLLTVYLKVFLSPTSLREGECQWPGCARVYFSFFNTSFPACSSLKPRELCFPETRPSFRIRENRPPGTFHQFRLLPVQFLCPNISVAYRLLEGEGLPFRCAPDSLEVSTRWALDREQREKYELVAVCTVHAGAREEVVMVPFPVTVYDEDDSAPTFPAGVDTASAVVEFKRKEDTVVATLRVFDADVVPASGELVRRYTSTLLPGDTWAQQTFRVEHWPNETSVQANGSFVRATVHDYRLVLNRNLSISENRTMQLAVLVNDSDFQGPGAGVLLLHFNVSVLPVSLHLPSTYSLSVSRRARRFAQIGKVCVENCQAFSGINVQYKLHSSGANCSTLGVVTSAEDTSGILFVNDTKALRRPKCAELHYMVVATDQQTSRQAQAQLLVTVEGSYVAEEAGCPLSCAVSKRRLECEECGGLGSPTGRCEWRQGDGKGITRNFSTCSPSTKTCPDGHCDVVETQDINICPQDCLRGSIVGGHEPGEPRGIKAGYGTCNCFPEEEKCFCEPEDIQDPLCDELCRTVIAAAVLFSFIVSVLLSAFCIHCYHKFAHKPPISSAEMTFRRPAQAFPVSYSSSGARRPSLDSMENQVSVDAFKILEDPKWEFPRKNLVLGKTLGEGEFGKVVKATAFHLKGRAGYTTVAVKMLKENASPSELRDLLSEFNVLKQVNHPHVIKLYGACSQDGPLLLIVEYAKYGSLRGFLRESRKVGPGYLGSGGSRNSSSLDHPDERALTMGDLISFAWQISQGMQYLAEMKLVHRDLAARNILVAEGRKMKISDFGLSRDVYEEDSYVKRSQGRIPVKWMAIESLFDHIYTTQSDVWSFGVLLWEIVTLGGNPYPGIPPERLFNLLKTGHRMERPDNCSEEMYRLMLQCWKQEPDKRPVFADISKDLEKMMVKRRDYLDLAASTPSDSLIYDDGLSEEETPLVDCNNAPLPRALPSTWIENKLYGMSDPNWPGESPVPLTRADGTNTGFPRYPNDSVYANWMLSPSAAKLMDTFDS
Sequence of Tyrosine-protein kinase Lck (Homo sapiens) (P06239 2-509 limits assumed): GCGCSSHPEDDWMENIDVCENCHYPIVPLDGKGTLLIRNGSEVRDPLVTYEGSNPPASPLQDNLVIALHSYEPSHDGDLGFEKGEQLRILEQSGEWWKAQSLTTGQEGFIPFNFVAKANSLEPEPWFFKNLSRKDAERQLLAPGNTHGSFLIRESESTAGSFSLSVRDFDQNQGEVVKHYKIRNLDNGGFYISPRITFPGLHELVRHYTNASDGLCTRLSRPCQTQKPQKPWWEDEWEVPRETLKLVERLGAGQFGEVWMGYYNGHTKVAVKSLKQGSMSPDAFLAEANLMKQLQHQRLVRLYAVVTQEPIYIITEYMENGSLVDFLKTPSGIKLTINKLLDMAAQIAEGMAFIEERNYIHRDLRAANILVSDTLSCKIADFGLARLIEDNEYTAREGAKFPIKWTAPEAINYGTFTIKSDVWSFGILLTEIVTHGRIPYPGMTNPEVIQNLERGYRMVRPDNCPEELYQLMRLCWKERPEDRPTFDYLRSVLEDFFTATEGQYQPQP
Sequence of Tyrosine-protein kinase BTK (Q06187 whole entry): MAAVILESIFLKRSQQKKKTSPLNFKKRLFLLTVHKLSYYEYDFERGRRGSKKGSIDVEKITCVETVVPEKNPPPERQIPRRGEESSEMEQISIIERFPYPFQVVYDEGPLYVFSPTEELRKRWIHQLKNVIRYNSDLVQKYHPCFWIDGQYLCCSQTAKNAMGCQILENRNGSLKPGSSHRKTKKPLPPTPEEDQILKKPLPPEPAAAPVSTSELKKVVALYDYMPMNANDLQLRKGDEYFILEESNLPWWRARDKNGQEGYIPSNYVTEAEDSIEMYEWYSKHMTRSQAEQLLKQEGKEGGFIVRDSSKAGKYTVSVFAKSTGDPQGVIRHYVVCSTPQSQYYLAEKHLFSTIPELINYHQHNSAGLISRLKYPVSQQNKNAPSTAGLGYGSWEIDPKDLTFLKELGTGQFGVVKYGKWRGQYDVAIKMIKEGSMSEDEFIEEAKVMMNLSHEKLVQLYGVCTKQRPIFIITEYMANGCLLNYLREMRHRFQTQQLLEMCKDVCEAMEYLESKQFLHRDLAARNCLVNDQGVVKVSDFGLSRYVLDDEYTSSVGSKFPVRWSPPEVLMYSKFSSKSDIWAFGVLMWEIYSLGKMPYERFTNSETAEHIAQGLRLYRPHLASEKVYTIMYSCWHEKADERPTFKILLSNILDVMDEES
Sequence of Tyrosine-protein kinase JAK3 (Homo sapiens) (P52333 whole entry): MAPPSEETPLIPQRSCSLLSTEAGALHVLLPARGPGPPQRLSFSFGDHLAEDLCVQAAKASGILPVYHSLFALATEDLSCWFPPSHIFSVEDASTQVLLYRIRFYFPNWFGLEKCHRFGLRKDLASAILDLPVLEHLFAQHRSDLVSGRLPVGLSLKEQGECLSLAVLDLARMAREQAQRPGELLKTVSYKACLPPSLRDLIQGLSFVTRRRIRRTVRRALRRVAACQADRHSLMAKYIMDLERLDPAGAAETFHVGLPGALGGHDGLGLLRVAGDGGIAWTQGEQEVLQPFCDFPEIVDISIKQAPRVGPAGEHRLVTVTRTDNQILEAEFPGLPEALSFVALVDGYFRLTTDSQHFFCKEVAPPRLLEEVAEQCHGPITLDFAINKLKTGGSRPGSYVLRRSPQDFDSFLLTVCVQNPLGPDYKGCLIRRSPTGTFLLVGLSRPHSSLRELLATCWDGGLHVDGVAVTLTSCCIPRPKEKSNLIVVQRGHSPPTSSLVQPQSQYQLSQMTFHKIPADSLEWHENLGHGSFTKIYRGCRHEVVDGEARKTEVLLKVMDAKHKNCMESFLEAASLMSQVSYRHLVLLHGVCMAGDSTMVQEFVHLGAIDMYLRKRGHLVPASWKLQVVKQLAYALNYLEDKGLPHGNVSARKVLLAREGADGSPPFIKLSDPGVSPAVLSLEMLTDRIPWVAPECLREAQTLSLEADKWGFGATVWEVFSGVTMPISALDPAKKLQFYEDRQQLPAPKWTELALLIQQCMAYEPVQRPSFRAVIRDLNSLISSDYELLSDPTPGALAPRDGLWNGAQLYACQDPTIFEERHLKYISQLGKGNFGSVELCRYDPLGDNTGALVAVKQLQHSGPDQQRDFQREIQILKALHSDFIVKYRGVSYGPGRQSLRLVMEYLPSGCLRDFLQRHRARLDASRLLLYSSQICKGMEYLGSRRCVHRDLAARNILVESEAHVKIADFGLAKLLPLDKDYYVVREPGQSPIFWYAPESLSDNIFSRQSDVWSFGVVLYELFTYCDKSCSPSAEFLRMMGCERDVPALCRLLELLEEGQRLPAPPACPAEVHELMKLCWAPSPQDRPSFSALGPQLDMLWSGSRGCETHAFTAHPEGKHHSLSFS
Sequence of Tyrosine-protein kinase Blk (Homo sapiens) (P51451 2-505 limits assumed): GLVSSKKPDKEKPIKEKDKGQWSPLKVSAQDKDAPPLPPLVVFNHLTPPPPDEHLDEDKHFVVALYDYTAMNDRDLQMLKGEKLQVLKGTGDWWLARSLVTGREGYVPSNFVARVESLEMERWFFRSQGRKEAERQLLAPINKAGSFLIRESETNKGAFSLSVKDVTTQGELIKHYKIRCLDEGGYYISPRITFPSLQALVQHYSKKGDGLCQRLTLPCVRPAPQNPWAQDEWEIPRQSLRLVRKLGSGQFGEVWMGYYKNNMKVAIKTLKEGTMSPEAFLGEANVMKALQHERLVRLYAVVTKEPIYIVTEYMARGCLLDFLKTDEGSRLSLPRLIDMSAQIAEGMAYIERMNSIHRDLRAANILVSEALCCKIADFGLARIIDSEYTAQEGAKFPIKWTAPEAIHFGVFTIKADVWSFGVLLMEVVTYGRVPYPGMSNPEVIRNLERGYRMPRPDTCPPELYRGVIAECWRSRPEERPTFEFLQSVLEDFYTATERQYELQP
Sequence of Tyrosine-protein kinase JAK2 (Homo sapiens) (O60674 whole entry): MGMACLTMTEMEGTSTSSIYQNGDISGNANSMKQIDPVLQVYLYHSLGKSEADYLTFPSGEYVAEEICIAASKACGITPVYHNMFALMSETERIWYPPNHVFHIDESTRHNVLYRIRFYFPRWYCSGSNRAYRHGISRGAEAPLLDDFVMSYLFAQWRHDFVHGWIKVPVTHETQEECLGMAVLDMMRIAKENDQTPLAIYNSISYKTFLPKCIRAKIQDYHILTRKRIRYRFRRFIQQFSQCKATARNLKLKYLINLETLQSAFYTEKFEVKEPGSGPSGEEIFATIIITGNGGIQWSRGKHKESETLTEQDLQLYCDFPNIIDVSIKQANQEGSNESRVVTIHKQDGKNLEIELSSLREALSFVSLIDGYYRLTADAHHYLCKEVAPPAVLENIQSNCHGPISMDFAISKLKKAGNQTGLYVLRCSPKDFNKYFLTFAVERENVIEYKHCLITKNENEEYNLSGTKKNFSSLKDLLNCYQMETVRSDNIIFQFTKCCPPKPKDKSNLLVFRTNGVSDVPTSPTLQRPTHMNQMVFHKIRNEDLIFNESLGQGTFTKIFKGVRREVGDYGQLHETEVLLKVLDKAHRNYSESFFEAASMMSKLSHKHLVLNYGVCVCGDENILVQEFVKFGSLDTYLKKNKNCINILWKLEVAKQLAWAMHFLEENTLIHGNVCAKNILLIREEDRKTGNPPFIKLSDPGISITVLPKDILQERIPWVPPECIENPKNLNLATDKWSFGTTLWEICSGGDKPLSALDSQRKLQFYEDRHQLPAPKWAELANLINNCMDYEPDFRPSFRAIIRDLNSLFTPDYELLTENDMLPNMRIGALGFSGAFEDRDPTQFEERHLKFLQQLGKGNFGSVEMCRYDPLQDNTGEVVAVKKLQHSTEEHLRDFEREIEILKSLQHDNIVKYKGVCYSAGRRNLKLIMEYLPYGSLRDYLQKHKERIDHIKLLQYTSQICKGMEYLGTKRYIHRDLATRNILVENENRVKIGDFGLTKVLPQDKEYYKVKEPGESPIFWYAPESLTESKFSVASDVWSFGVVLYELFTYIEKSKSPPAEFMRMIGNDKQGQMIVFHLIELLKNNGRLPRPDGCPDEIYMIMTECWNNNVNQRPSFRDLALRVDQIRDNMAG

CN(C)CC(=O)N1CCC[C@@H](n2nc(-c3ccc(Oc4ccccc4)cc3)c3c(N)ncnc32)C1
Activity [1]: 0.05% | inhibition [2]: Active | inhibition [3]: Active | half-life [4]: 1.38 h | Activity [5]: 0.4% | inhibition [6]: Active | GI50 [7]: 650 nM | IC50 [8]: 421 nM | inhibition [9]: Active | Tmax [10]: 1.67 h | Activity (MOLM-13): Active | half-life [11]: 1.24 h | Cmax [12]: 1500 ng/mL | inhibition [13]: Active | inhibition [14]: Active | Activity [15]: Active | GI50 at 72 h [16]: 4900 nM | GI50 [17]: 3 nM | inhibition [18]: Active | Activity (MV4-11 [19]): Active | GI50 [20]: 310 nM | GI50 [21]: 16 nM | Activity [22]: 0.5% | AUCinf [23]: 1880 ng·h/mL | Activity [24]: 0.1% | MRT inf [25]: 2.75 h | Activity (MOLM-14): Active | Activity [26]: 0.45% | GI50 [27]: 220 nM | GI50 [28]: 5500 nM | GI50 [29]: 4 nM | GI50 [30]: 6400 nM | Activity (MV4-11 [31]): 1.54 g | GI50 [32]: 280 nM | AUC(0-t) [33]: 1830 ng·h/mL | GI50 [34]: 300 nM | GI50 [35]: 11 nM | GI50 [36]: 2500 nM | GI50 [37]: 3800 nM
